Source: PMC8606320 (Bioorganic & Medicinal Chemistry, 2021)

Assays:
[1] = In vivo acute toxicity assay; conditions: oral 230 mg/kg twice a day
Summary of the method: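 Test compounds as sulfate salts, dissolved in physiological saline. Mice (25 g) were fasted overnight: 16 male and 16 female in four groups (n = 8), male and female vehicle controls and male and female test groups. They were dosed intragastrically with vehicle or 230 mg/kg twice a day. Death, daily behaviour and body weight were monitored for 20 days, and survival was plotted as curves.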

SARS-CoV-2 [2] = format: cell-based
SARS-CoV-2 [3] = conditions: COVID-19 patients, on the 6th day; cited from earlier work

## (R)-2-((4-((7-chloroquinolin-4-yl) amino) pentyl) (ethyl) amino) ethan-1-ol sulfate [R-HCQ]
[1]
  tolerability in mice compared to Rac-HCQ and S-HCQ: better tolerated
[1]; monitored 20 days
  day until which mice performed well: 12 dpd
SARS-CoV-2 [2]
  inhibition of cytopathic changes caused by the virus: complete inhibition

## CCN(CCO)CCCC(C)Nc1ccnc2cc(Cl)ccc12.O=S(=O)(O)O (racemic) [Rac-HCQ, hydroxychloroquine, reference compound]
SARS-CoV-2 [2]
  inhibition of cytopathic changes caused by the virus: complete inhibition
SARS-CoV-2 [3]
  nasopharyngeal swab virus negative rate: 57.1%

## CCC(CC)COC(=O)[C@H](C)N[P@](=O)(OC[C@H]1O[C@@](C#N)(c2ccc3c(N)ncnn23)[C@H](O)[C@@H]1O)Oc1ccccc1 [Remdesivir, reference compound]
SARS-CoV-2 [2]
  inhibition of the occurrence of lesions (CPE): completely inhibited

## (S)-2-((4-((7-chloroquinolin-4-yl) amino) pentyl) (ethyl) amino) ethan-1-ol sulfate [S-HCQ]
[1]; monitored 20 days
  day at which mice appeared malaise: 9 dpd
SARS-CoV-2 [2]
  inhibition of cytopathic changes caused by the virus: complete inhibition
